Data as given in paper PMC3004996 (Bioconjugate chemistry, 2010).
Where two headings read alike, the source gives them in different places. Bridge positions count the residues as written; N and C are the ends. Ends that are not written are not given here. Peptide text beside a SMILES is read from it. * marks the point of attachment. DOTA = O=C(O)CN1CCN(CC(=O)O)CCN(CC(=O)*)CCN(CC(=O)O)CC1

How the values were obtained:
[1] = In vivo biodistribution, gamma counting of dissected tissue; conditions: nude (nu/nu), mouse, iv, 100 uCi, total radioactivity
Summary of the method: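 U87MG xenograft-bearing anesthetized nude mice received ~100 μCi (~0.5 nmol) of 64Cu/Cy5.5 dual-labelled test peptide by tail vein. They were euthanized at 1, 4 and 24 hr. Dissected tissues were weighed and gamma counted, calibrated against a pre-measured tracer aliquot, and normalized to whole body weight and residual tail activity. Values are %ID/g, mean and standard deviation of three mice.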

[2] = Stability in mouse serum, radio-HPLC; format: in vitro ADME; conditions: 50% mouse serum, 37 °C
[3] = In vivo metabolite analysis; design: species or system mouse; conditions: radio-HPLC and gamma counting
Summary of the method: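 Female athymic nude mice bearing subcutaneous shoulder U87MG xenografts (~10⁷ cells; tumors 8–10 mm) were anesthetized and given 200–400 μCi of ⁶⁴Cu-labeled test peptide by tail vein, then euthanized. Blood and tumor were suspended in ~500 μL PBS plus 500–1000 μL DMF and homogenized by mortar and pestle. Homogenates were passed through a 0.2 μm filter. Filtrates were run on reversed-phase HPLC, with 30 s fractions gamma-counted (cpm).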

[4] = tested on: U87MG cells; assay: Cell binding and uptake study; format: cell-based, human; conditions: 5 × 10^5 U87MG cells, 1 μg c(RGDyK), 37 °C, 30, 60, 120 min
Summary of the method: (§1)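 Cells were suspended in integrin binding buffer (25 mM Tris pH 7.4, 150 mM NaCl, 2 mM CaCl₂, 1 mM MgCl₂, 1 mM MnCl₂, 0.1% BSA). They were incubated with the ⁶⁴Cu-labeled test peptide at 1.5 μCi/tube, with or without c(RGDyK). Cells were then washed three times with chilled PBS, pelleted and gamma-counted. Uptake is % of added radioactivity, in triplicate. U87MG were maintained in DMEM and MDA-MB-435 in L-15, each with 10% heat-inactivated FBS.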

[5] = tested on: MDA-MB-435 cells; assay: Cell binding and uptake study; format: cell-based, human; conditions: 5 × 10^5 MDA-MB-435 cells, 37 °C, 30, 60, 120 min
Summary of the method: as §1

[6] = MicroPET imaging of MDA-MB-435 xenografts; format: in vivo; conditions: female, athymic nude (nu/nu), mouse, tumor (MDA-MB-435 xenograft), iv, total radioactivity
Summary of the method: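 MDA-MB-435 cells were grown in Leibovitz L-15 with 10% FBS, and 5 × 10⁶ cells in PBS were implanted subcutaneously in the shoulder of 4-6-week female nude mice. At 8-10 mm tumor diameter, mice (n ≥ 3) received ~100 μCi (~0.5 nmol) labelled probe by tail vein. Imaging used microPET with 3 or 5 min static scans. ROI counts/g/min were converted to %ID/g assuming 1 g/mL, without attenuation correction. Blocking groups were co-injected with 330 μg unlabelled c(RGDyK).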

[7] = tested on: U87MG tumor xenografts; conditions: cited from earlier work
[8] = incubation in serum for 24 h; cited from earlier work
[9] = 1 hr after injection into mice; cited from earlier work
[10] = target: αvβ3 integrin (Homo sapiens, UniProt P05106+P06756); conditions: read-out: KD for αvβ3 integrin; cited from earlier work
Chain of αvβ3 integrin (P06756 31-889 limits assumed): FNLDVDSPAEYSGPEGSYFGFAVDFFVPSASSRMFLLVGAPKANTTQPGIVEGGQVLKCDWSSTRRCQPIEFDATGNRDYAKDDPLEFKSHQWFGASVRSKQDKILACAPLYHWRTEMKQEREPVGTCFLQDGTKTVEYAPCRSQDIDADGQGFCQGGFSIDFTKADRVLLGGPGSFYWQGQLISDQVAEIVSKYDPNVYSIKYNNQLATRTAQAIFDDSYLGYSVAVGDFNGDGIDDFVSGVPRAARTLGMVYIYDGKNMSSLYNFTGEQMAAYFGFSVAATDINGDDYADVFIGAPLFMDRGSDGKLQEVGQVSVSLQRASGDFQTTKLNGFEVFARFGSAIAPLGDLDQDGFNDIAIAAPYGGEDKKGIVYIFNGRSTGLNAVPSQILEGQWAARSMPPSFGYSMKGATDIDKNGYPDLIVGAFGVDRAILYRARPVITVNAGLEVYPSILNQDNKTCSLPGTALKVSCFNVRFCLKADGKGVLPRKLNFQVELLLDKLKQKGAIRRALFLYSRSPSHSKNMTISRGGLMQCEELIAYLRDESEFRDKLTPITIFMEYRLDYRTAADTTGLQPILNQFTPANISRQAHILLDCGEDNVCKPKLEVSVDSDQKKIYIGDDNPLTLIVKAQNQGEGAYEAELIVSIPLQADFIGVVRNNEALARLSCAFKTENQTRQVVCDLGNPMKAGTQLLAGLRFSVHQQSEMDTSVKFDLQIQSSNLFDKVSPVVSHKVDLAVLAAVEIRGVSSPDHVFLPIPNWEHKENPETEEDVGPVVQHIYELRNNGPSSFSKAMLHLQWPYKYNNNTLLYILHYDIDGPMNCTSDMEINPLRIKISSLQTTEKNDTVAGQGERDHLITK
Chain of αvβ3 integrin (P06756 891-1048 partner limits assumed): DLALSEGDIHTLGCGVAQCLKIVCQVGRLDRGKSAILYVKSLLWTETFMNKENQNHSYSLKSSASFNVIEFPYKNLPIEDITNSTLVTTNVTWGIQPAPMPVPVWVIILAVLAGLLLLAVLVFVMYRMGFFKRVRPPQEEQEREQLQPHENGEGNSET
Chain of αvβ3 integrin (P05106 27-788): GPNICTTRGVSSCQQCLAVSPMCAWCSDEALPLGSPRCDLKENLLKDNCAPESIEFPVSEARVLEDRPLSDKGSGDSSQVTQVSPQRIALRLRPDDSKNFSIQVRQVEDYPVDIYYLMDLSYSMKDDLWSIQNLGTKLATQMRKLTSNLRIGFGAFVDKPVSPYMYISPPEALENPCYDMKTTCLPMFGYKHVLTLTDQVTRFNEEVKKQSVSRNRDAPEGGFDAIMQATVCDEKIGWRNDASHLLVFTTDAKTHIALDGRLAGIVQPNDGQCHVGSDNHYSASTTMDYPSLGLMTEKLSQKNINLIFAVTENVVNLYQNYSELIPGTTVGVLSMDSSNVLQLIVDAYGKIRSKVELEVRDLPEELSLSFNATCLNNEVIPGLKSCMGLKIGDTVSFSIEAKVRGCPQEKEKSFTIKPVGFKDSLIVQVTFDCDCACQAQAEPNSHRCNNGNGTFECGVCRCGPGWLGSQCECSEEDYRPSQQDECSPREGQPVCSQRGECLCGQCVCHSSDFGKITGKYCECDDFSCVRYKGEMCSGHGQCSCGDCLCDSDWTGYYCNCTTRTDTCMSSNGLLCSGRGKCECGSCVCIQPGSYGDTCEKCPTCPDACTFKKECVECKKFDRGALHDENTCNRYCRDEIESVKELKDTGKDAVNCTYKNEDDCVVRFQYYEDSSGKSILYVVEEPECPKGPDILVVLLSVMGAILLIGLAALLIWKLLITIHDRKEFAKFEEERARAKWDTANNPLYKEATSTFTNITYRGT

[11] = target: integrin αvβ3 (Homo sapiens) (UniProt P06756); conditions: cited from earlier work
Chain of integrin αvβ3 (Homo sapiens) (P06756 31-1048, chain 1 of 2): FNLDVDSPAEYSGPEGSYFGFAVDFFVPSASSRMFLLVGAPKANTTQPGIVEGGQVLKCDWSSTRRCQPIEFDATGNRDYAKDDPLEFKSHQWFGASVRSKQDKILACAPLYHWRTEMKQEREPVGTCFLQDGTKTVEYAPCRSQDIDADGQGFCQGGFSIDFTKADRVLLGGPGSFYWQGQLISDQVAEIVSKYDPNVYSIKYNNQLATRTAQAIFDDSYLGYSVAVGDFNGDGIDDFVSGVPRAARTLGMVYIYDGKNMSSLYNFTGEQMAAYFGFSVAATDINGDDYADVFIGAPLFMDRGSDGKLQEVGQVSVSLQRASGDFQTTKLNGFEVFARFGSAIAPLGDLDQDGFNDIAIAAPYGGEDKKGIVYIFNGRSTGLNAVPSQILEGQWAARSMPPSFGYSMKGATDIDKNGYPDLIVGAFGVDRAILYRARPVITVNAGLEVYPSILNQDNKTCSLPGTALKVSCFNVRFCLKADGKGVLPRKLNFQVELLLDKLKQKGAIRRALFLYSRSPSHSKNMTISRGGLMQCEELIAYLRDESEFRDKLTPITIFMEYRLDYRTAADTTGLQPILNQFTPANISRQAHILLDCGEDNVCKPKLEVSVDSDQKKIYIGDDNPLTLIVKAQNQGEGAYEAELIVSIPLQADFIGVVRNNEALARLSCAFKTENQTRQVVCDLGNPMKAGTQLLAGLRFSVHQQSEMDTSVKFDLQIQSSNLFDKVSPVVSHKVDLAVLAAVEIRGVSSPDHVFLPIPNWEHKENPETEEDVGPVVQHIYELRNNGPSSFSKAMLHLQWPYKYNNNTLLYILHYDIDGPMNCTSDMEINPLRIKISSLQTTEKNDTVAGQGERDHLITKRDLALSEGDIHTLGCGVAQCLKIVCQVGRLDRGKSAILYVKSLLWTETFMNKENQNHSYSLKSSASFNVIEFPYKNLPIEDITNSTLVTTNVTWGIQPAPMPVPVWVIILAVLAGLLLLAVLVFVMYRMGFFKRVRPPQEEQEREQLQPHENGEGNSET
Chain of integrin αvβ3 (Homo sapiens) (P05106 27-788, chain 2 of 2, further chain): as the sequence (P05106 27-788) above

Chain of echistatin (P17347 131-179): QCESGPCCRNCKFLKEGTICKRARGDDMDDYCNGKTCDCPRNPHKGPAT

Question: Which results are given for `CCN1C(=CC=CC=CC2=[N+](CCCCCC(=O)NCCCC[C@H](NC(=O)CN3CCN(CC(=O)O)CCN(CC(=O)O)CCN(CC(=O)O)CC3)C(=O)NCC(=O)NCC(=O)N[C@@H](Cc3ccc(O)cc3)C(=O)NCC(=O)N[C@H]3CSSC[C@@H]4NC(=O)CNC(=O)[C@H](C)NC(=O)[C@H](CC(C)C)NC(=O)[C@@H]5CSSC[C@@H](C(=O)NCC(N)=O)NC(=O)[C@H](Cc6ccccc6)NC(=O)CNC(=O)[C@H](CC(N)=O)NC(=O)[C@@H]6CCCN6C(=O)CNC(=O)[C@H](CSSC[C@H](NC(=O)[C@H](CO)NC(=O)[C@H]([C@@H](C)O)NC(=O)[C@@H]6CCCN6C(=O)[C@H](C)NC(=O)[C@H](Cc6c[nH]c7ccccc67)NC(=O)[C@H](CC(=O)O)NC(=O)CNC(=O)[C@H](CCCNC(=N)N)NC(=O)CNC(=O)[C@H](CCC(N)=O)NC(=O)[C@@H]6CCCN6C3=O)C(=O)N[C@@H](CO)C(=O)N[C@@H](CCC(N)=O)C(=O)N[C@@H](CC(=O)O)C(=O)N[C@@H](CO)C(=O)N[C@@H](CC(=O)O)C(=O)N5)NC(=O)[C@H](C(C)C)NC4=O)c3ccc4c(S(=O)(=O)[O-])cc(S(=O)(=O)O)cc4c3C2(C)C)C(C)(C)c2c1ccc1c(S(=O)(=O)O)cc(S(=O)(=O)O)cc21` (single isomer, unassigned) [^64Cu-DOTA/Cy5.5-2.5D, ^64Cu-DOTA-Lys(Cy5.5)-Gly-Gly-Tyr-2.5D, metal not drawn]?
Answer: tissue uptake ([1]; kidney, Kidney uptake, for 1-4 hr post injection, approximate): ~80 %ID/g; tissue uptake ([1]; liver, Liver uptake, at 1-24 hr post injection): 4 to 7 %ID/g; tissue uptake ([1]; liver, Liver uptake, at 1 and 4 hr post injection): 4 to 7 %ID/g; Stability in mouse serum ([2]; 1 hr): minimal probe degradation; Stability in mouse serum ([2]; 24 hr): intact probe was unrecoverable; In vivo metabolic stability in tumor ([3]; U87MG tumor 1 hr post injection): significant breakdown of probe; In vivo metabolic stability in kidney ([3]; kidney 1 hr post injection): intact probe was not able to be recovered; In vivo metabolic stability in liver ([3]; liver 1 hr post injection): intact probe was not able to be recovered; Cell binding and uptake with excess c(RGDyK) [4]: blocked; Cell binding and uptake with excess c(RGDyK) ([5]; 1 μg c(RGDyK)): blocked; Cell binding and uptake, versus U87MG cells ([5]; 1.5 μCi/tube, IBB, gamma counter, triplicate): lower levels of probe uptake; tissue uptake at 1 h ([6]; 100 uCi): 1.33 ± 0.02 %ID/g; tissue uptake at 24 h ([6]; 100 uCi): 1.01 ± 0.1 %ID/g; tissue uptake at 1 h [6]: 0.82 ± 0.05 %ID/g; tissue uptake at 24 h [6]: 0.6 ± 0.09 %ID/g

Question: Which Liver uptake ([7]; 1 to 4 hr post injection, previously observed) does the source give for `CC(C)C[C@@H]1NC(=O)[C@@H]2CSSC[C@@H](C(=O)NCC(N)=O)NC(=O)[C@H](Cc3ccccc3)NC(=O)CNC(=O)[C@H](CC(N)=O)NC(=O)[C@@H]3CCCN3C(=O)CNC(=O)[C@@H]3CSSC[C@H](NC(=O)[C@H](CO)NC(=O)[C@H]([C@@H](C)O)NC(=O)[C@@H]4CCCN4C(=O)[C@H](C)NC(=O)[C@H](Cc4c[nH]c5ccccc45)NC(=O)[C@H](CC(=O)O)NC(=O)CNC(=O)[C@H](CCCNC(=N)N)NC(=O)CNC(=O)[C@H](CCC(N)=O)NC(=O)[C@@H]4CCCN4C(=O)[C@@H](NC(=O)CNC(=O)CN4CCN(CC(=O)O)CCN(CC(=O)O)CCN(CC(=O)O)CC4)CSSC[C@H](NC(=O)CNC(=O)[C@H](C)NC1=O)C(=O)N[C@@H](C(C)C)C(=O)N3)C(=O)N[C@@H](CO)C(=O)N[C@@H](CCC(N)=O)C(=O)N[C@@H](CC(=O)O)C(=O)N[C@@H](CO)C(=O)N[C@@H](CC(=O)O)C(=O)N2` [^64Cu-DOTA-2.5D, metal not drawn] ({DOTA}-GCPQGRGDWAPTSCSQDSDCLAGCVCGPNGFCG-NH2; disulfide 2-24, 14-26, 20-32) here?
Answer: 1-2 %ID/g

Question: What about the Kidney uptake ([7]; 1 hr post injection) of the same compound?
Answer: 8.08 ± 0.67 %ID/g

Question: What about the Kidney uptake ([7]; 4 hr post injection) of the same compound?
Answer: 2.69 ± 0.48 %ID/g

Question: What about the Kidney uptake ([7]; 24 hr post injection) of the same compound?
Answer: 1.25 ± 0.11 %ID/g

Question: What about the Stability in serum [8] of the same compound?
Answer: only minimal fragmentation

Question: What about the “In vivo metabolic stability in blood, tumor and kidneys” value [9] of the same compound?
Answer: recovered intact

Question: With “ECESGPCCRNCKFLKEGTICKRARGDDMDDYCNGKTCDCPRNPHKGPAT (disulfide 2-11, 7-32, 8-37, 20-39 (inferred)) [Echistatin]” as the compound, how does the Kd [10] read?
Answer: ~0.4 nM

Question: With echistatin (from UniProt P17347) as the compound, how does the Kd [11] read?
Answer: 0.4 nM
